In the library only some 4.1% were active in any assay of this set; here they are far more common.
H9c2 TAG inh: reduces triacylglycerol accumulation in H9c2 cells. inhibition, % at 12.5 µM. actives 0.66% (n = 230,000). Nile Red lipid (TAG) fluorescence; cells loaded with 200 µM oleic acid;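 active = pattern-corrected inhibition of lipid staining of at least 50% with the nuclear-stain viability signal not falling by more than 50%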;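 note: 0% = DMSO wells and 100% = triacsin C control wells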
SMARCA2 act: activators of SMARCA2 function | MG213 cells, MMTV-luciferase reporter, dexamethasone, overnight | activation, % at 9.1 µM | actives 1% (n = 370,000) | AID 652017; in the data active = activation above about 7.8%;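 note: 0% = vehicle wells and 100% = reference activator wells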
Tb MetRS inh: blocks T. brucei methionyl-tRNA synthetase activity. inhibition, % at 11.9 µM. AID 624268. actives 0.4% (n = 360,000). purified T. brucei MetRS, ATP depletion, Kinase-Glo luminescence;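 active = inhibition above a per-plate cutoff of the control wells' mean inhibition plus 3 SD, cut at about 5.5% in these data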;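 note: 0% = DMSO wells median and 100% = median of wells with control inhibitor compound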
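Material: T. brucei methionyl-tRNA synthetase, purified; reagent: substrates ATP, L-methionine and bulk Escherichia coli tRNA; dosing: 11.9 µM single point; timing: 15 min plus 2 h at 25 °C; detection: luminescence of leftover ATP; evaluation: % inhibition; control set: DMSO-only wells as low control; replicates: singlicate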
AHR act: human AHR activation. AHR-responsive luciferase reporter cells, luminescence. activation, % at 5 µM. actives 2.5% (n = 320,000); in the data active = activation above about 47%;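 note: 0% = vehicle wells and 100% = reference agonist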
Target sequence (P35869 whole entry, looked up): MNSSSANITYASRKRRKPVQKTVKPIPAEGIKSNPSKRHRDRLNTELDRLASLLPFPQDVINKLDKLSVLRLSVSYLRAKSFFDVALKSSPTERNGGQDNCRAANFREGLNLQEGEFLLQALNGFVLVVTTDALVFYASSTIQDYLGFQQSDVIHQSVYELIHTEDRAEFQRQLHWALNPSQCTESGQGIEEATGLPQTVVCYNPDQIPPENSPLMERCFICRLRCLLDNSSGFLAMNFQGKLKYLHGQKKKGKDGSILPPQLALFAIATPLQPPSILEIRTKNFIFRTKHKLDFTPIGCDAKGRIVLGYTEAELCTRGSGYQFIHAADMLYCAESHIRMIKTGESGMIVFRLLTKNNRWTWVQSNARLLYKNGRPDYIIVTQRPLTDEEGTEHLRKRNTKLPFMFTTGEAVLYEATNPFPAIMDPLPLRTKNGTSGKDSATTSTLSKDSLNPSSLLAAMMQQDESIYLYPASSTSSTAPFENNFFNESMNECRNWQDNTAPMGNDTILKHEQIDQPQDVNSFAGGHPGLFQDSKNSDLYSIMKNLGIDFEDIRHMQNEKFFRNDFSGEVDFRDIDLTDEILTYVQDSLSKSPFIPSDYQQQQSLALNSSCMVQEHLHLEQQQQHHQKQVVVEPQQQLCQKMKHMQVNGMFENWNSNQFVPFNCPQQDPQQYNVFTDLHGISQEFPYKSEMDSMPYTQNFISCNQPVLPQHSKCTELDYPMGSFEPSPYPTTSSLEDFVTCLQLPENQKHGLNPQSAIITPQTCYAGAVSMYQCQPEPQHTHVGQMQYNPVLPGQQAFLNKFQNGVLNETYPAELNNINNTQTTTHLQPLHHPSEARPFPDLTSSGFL
Efflux pump inh: antifungal efflux pump inhibition, Nile Red retention. S. cerevisiae Candida pump triplex. inhibition, % at 10 µM. actives 0.44% (n = 330,000). AID 485275;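 active = plate passing quality check with inhibition over a set limit, or well fluorescence over plate mean plus 4 SD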;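 note: Nile Red retained in pooled yeast measured as flow cytometry median fluorescence; 0% = buffer negative control and 100% = Enniatin B positive control; higher means more Nile Red kept so more efflux inhibition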
Numbers without * were called inactive.

Results for COc1ccccc1/C=C/C(=O)c1ccc(Cl)cc1 ?
SMARCA2 act: -0.3; Tb MetRS inh: -0.2; AHR act: 91.3*; Efflux pump inh: -0.3

What do the screens show for `O=C(Nc1cccnc1)Nc1ccc(Cl)cc1Cl`?
SMARCA2 act: -0.8; Tb MetRS inh: 0.1; AHR act: 47.6*; Efflux pump inh: -0.2

What do the screens show for `COc1cccc(N=Nc2ccc(O)c3ncccc23)c1`?
SMARCA2 act: 3.0; Tb MetRS inh: 0.0; AHR act: 8.8; Efflux pump inh: 0.0

How did O=C(/C=C/c1ccc(Cl)c([N+](=O)[O-])c1)NCc1cccnc1 do in these assays?
H9c2 TAG inh: -12.6; SMARCA2 act: -0.4; Tb MetRS inh: -0.1; AHR act: 60.2*; Efflux pump inh: 0.1

Results for C/C(=N\NC(=O)c1sccc1-n1cccc1)c1cccs1 ?
H9c2 TAG inh: 4.7; SMARCA2 act: 1.4; Tb MetRS inh: 0.8; AHR act: 78.1*; Efflux pump inh: -0.2

Results for CCn1c2ccccc2c2cc(N=C3SC(CC(=O)Nc4ccccc4OC)C(=O)N3CCOC)ccc21 (centres undefined) ?
SMARCA2 act: -0.7; Tb MetRS inh: -0.7; AHR act: 62.3*; Efflux pump inh: -0.4

What do the screens show for `O=C(Nc1cc2c3c(c1)CC(=O)N3CCC2)c1ccc(F)cc1`?
H9c2 TAG inh: 8.8; SMARCA2 act: -0.6; Tb MetRS inh: -0.3; AHR act: 47.0*; Efflux pump inh: 0.0

What do the screens show for `C=CC(=O)N1C/C(=C/c2ccc(F)cc2)C(=O)/C(=C\c2ccc(F)cc2)C1`?
H9c2 TAG inh: 78.0*; SMARCA2 act: -10.8; Tb MetRS inh: -0.3

How did Cc1c(/C=N/NC(=O)c2cc(C(C)(C)C)[nH]n2)c2ccccc2n1C do in these assays?
H9c2 TAG inh: 22.6; SMARCA2 act: -1.5; Tb MetRS inh: -0.4; AHR act: 73.3*; Efflux pump inh: 0.1

How did Cc1nc(Nc2ccc3c(c2)OCCO3)c2oc3ccccc3c2n1 do in these assays?
H9c2 TAG inh: 10.3; SMARCA2 act: 0.2; Tb MetRS inh: -2.6; AHR act: 33.8; Efflux pump inh: -0.1

Results for [S-]C(=Nc1ccc(Cl)cc1)N[n+]1ccccc1 ?
SMARCA2 act: -0.6; Tb MetRS inh: -0.5; AHR act: 5.9; Efflux pump inh: 0.1

Results for COc1ccc(NC(=O)Nc2ccc3nccnc3c2)cc1 ?
H9c2 TAG inh: 4.9; SMARCA2 act: 7.9*; Tb MetRS inh: -0.6; AHR act: -8.6; Efflux pump inh: -0.1

What do the screens show for `COc1ccc(/C=C/C(=O)NCc2cccnc2)cc1`?
SMARCA2 act: -3.4; Tb MetRS inh: -0.2; AHR act: 16.7; Efflux pump inh: -0.1

Results for C/C(CC(=O)Nc1ccc(N(C)C)cc1)=N\NC(=O)c1cnccn1 ?
SMARCA2 act: 2.3; Tb MetRS inh: -0.9; AHR act: 51.6*; Efflux pump inh: 0.1

What do the screens show for `Cc1ccc(Cn2cc(CN3[C@@H](CC(C)C)COc4cc(Br)ccc4S3(=O)=O)nn2)cc1`?
SMARCA2 act: -0.4

What do the screens show for `O=C(NCc1ccc(Cl)cc1)C1CCN(c2cnccn2)CC1`?
H9c2 TAG inh: 0.6; SMARCA2 act: -0.2; Tb MetRS inh: -0.3; AHR act: 4.0; Efflux pump inh: -0.1

How did c1cnc2nc(-c3ccc4c(c3)OCO4)cn2c1 do in these assays?
H9c2 TAG inh: -5.0; SMARCA2 act: 7.3; Tb MetRS inh: -0.3; AHR act: 64.4*; Efflux pump inh: 0.1

What do the screens show for `Cc1cccc(NC(=O)Nc2ccncc2)c1`?
H9c2 TAG inh: -16.1; SMARCA2 act: 0.1; Tb MetRS inh: -0.5; AHR act: 53.3*; Efflux pump inh: 0.0

What do the screens show for `Cn1c(NCc2ccccc2Cl)nc2ccccc21`?
H9c2 TAG inh: 7.7; SMARCA2 act: 3.6; Tb MetRS inh: 1.4; AHR act: 76.8*; Efflux pump inh: 0.0

Results for CC1(C)Cc2c(c(-c3ccco3)nc3sc4c(NCCN5CCOCC5)ncnc4c23)CO1 ?
H9c2 TAG inh: 18.7; SMARCA2 act: 3.3; Tb MetRS inh: -0.5; AHR act: -0.1; Efflux pump inh: -0.8

How did CCCCNC(=O)C1CCCN1C(=O)Nc1ccc2c(c1)OCO2 (centres undefined) do in these assays?
SMARCA2 act: 6.6

What do the screens show for `CCOC(=O)c1c(C)n(C)c2ccc(OC)c(NC(=O)CN3CCCCC3)c12`?
H9c2 TAG inh: -6.6; SMARCA2 act: 5.0; Tb MetRS inh: -0.4; AHR act: 3.9; Efflux pump inh: 0.1

What do the screens show for `COC(=O)[C@]12C[C@H](CC(=O)NCC3CCCCC3)C(=O)N(Cc3ccc(Cl)cc3Cl)C1=C[C@H](C1CCCC1)O[C@@H]2C`?
SMARCA2 act: -2.7

How did CN1CCN(C(c2ccc(Cl)cc2)c2cc(Cl)c3cccnc3c2O)CC1 (centres undefined) do in these assays?
SMARCA2 act: -3.4; Tb MetRS inh: -0.3; AHR act: 9.7; Efflux pump inh: -0.5

How did CCNc1nc(CC)nc2c1oc1ccccc12 do in these assays?
SMARCA2 act: 2.9; Tb MetRS inh: 0.0; AHR act: 17.2; Efflux pump inh: -0.5

How did Cc1n[nH]c(C)c1S(=O)(=O)NCCc1c[nH]c2ccccc12 do in these assays?
SMARCA2 act: -2.6

What do the screens show for `Cc1ccnc(Nc2nc(-c3sc(C)nc3C)cs2)c1`?
H9c2 TAG inh: 6.0; SMARCA2 act: -8.3; Tb MetRS inh: 0.4; AHR act: 2.8; Efflux pump inh: -0.1

What do the screens show for `COC(=O)c1ccc(/C=C(\C#N)C(=O)NC(C)c2ccccc2)cc1` (centres undefined)?
SMARCA2 act: 0.0; Tb MetRS inh: 0.2; AHR act: -0.8; Efflux pump inh: -0.1

Results for COc1ccc(CCNC(=O)c2ccc3c(c2)ncn3C2CCCCC2)cc1 ?
SMARCA2 act: -0.1

What do the screens show for `Cc1ccc(Cn2nnc3c(=O)[nH]c(C4CCN(S(=O)(=O)c5ccc(S(=O)(=O)NC6CC6)cc5)CC4)nc32)cc1`?
SMARCA2 act: -3.4; Tb MetRS inh: 0.6; AHR act: -2.9; Efflux pump inh: 0.0

What do the screens show for `Cc1nc(Nc2ccc(S(N)(=O)=O)cc2)sc1-c1ccccc1`?
SMARCA2 act: 2.9; Tb MetRS inh: -0.3; AHR act: 9.0; Efflux pump inh: 0.1

How did COc1cc(N2C[C@@]3(O)CC[C@@H](O)[C@@H](OC)[C@@H]3[C@@](C)(O)[C@@H]2CC=C(C)C)cc(OC)c1OC do in these assays?
SMARCA2 act: -4.0

What do the screens show for `C=CCc1cc(C)ccc1OCCOCCn1ccnc1`?
SMARCA2 act: -1.3; Tb MetRS inh: -0.5; AHR act: 55.0*; Efflux pump inh: -0.1

How did O=C(Nc1c(Cl)cc(Cl)cc1-c1nc2ccccc2s1)c1ccc(Br)o1 do in these assays?
SMARCA2 act: -3.0; Tb MetRS inh: -0.5; AHR act: 60.5*; Efflux pump inh: 0.0

How did CC1CCCCN1CCCNC(=O)c1ccc2c(c1)NC(=O)CN2C (centres undefined) do in these assays?
H9c2 TAG inh: 9.7; SMARCA2 act: 7.9*; Tb MetRS inh: -0.3

Results for Cn1c(CC2C(=O)Nc3ccc(Br)cc32)nc2ccccc2c1=O (centres undefined) ?
SMARCA2 act: 1.4; Tb MetRS inh: 0.3; AHR act: 50.2*; Efflux pump inh: 0.1

What do the screens show for `O=C(Nc1cccnc1Cl)c1ccc(Cl)cc1`?
H9c2 TAG inh: -23.5; SMARCA2 act: 3.3; Tb MetRS inh: -1.0; AHR act: 7.1; Efflux pump inh: -0.1
